The values below come from ChEMBL document CHEMBL4364285 (J Med Chem, 2019).

Series [1] has as its target Protein cereblon/Zinc finger protein Aiolos (Homo sapiens) (UniProt Q96SW2+Q9UKT9). The series can be described thus: Inhibition of CRBN-mediated IKFZ3 degradation in human OPM2 cells measured after 24 hrs by Western blot analysis. The class given is cell-based.
The target in series [2] is T1, Cereblon isoform 4 (Magnetospirillum gryphiswaldense, UniProt A4TVL0).
T1 sequence (A4TVL0 whole entry): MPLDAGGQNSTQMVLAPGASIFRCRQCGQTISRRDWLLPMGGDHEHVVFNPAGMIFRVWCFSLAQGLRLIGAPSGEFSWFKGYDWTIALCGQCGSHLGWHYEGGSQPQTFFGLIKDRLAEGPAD
The series can be described thus: Inhibition of MANT-uracil binding to wild-type Magnetospirillum gryphiswaldense CRBN isoform 4 by FRET assay. A digest of the protocol: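 Wild-type MsCI4 FRET binding assay, following an earlier protocol. Compounds were dissolved in DMSO, or in water or bicarbonate buffer where soluble. Ki values were derived from the binding curves.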

Series [3] is described as follows: Solubility of the compound in bicarbonate buffer. The class given is physicochemical.
Series [4] can be described thus: Solubility of the compound in water. To be noted: buffer. In kind it is physicochemical.
In series [5] the test system is THP-1. The series can be described thus: Inhibition of TPA-induced TNFalpha production in human THP1 cells at 3 uM by ELISA relative to control. In kind it is functional.
Series [6] can be described thus: Terminal elimination half life in healthy human at 50 to 400 mg, po at pH 7.4. The class given is ADME, organism-based. To be noted: in vivo, read-out: beta t1/2.

Calls of active or inactive are those of the source. The rule behind the calls is not given here.

Protein cereblon/Zinc finger protein Aiolos (Homo sapiens), sequence (Q96SW2 whole entry, looked up, canonical isoform): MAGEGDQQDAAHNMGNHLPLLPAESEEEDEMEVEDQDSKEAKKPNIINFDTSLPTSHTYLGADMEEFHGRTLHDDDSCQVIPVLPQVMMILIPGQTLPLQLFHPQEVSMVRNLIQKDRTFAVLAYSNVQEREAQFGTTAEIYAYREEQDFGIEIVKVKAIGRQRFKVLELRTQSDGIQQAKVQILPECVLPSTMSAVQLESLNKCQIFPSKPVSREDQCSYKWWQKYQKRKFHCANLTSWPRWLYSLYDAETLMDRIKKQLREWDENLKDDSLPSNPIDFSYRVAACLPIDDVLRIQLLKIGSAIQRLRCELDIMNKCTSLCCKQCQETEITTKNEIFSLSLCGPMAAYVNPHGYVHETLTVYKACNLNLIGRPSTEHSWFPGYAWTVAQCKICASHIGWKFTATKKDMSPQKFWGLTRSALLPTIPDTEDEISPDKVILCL
Protein cereblon/Zinc finger protein Aiolos (Homo sapiens), sequence (Q9UKT9 whole entry, looked up, canonical isoform): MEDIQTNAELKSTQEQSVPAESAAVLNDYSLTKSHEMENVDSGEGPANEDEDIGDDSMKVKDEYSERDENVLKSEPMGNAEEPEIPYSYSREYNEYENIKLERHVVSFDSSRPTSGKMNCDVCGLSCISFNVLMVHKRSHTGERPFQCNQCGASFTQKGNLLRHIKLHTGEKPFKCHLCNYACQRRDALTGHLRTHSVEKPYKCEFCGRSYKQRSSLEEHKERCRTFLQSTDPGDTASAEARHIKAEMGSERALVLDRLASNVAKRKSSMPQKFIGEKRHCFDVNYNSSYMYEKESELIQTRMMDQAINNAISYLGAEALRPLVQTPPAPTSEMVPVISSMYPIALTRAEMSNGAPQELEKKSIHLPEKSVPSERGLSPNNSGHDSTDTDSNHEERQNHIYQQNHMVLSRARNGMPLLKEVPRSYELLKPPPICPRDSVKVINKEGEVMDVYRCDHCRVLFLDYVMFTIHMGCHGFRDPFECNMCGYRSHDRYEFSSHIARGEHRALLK

In the case of `O=C1CC(NC(=O)OC[C@@H]2CCCN2)C(=O)N1` (stereo partly specified), in series [1], the inhibition entry is “inactive”.
In the case of `O=C1CCC(N2C(=O)c3cccc([N+](=O)[O-])c3C2=O)C(=O)N1` (stereo unspecified), the Ki in series [2] is > 40 µM. In series [1], the inhibition result is “inactive”.
On to `O=C1CCC(N2C(=O)c3ccc([N+](=O)[O-])cc3C2=O)C(=O)N1` (stereo unspecified), for which, in series [2], the Ki amounted to 9 µM. Further, in series [1], the inhibition result is “inactive”.
As for `O=C(O)CCC(=O)NCc1ccc(COC(=O)NC2CC(=O)NC2=O)cc1` (stereo unspecified), in series [2], the Ki is 12 µM. For the same compound, in series [3], the solubility was > 200 mM. For the same compound, the inhibition result in series [1] is “inactive”.
Turning to `NC[C@H]1CC[C@@H](COC(=O)NC2CC(=O)NC2=O)CC1.O=C(O)C(F)(F)F` (stereo partly specified), the solubility entry in series [4] is on record as “Soluble”. Moreover, in series [1], the inhibition entry was “inactive”.
The compound `O=C1CC(NC(=O)OCc2ccccc2)C(=O)N1` (stereo unspecified) came in with a Ki in series [2] of 4 µM.
Regarding `O=C1CC(NC(=O)c2sc3ccccc3c2Cl)C(=O)N1` (stereo unspecified), the Ki in series [2] was > 40 µM. Besides, the inhibition entry in series [1] is “inactive”.
As for `O=C(/C=C/c1ccccc1)NC1CC(=O)NC1=O` (stereo unspecified), in series [2], affinity was put at a Ki of 20 µM. In other words, the double-digit micromolar range.
On to `O=C1CC(NC(=O)Cc2ccccc2)C(=O)N1` (stereo unspecified), for which the Ki in series [2] was > 40 µM. Moreover, the inhibition entry in series [1] is “inactive”.
For `NC[C@H]1CC[C@@H](COC(=O)NC2CCC(=O)NC2=O)CC1.O=C(O)C(F)(F)F` (stereo partly specified), the solubility result in series [4] is given as “Soluble”. Further, in series [1], the inhibition entry was “inactive”.
In turn, `O=C1CCC(NC(=O)c2ccccc2C(=O)O)C(=O)N1` (stereo unspecified) gave an inhibition at 3 µM in series [5] of 80%.
`O=C1CC(NC(=O)c2sc3cccc(Cl)c3c2Cl)C(=O)N1` (stereo unspecified): the inhibition constant Ki in series [2] was determined as 20 µM. Besides, in series [1], the inhibition result was “inactive”.
As to `NCc1ccc(COC(=O)NC2CC(=O)NC2=O)cc1.O=C(O)C(F)(F)F` (stereo unspecified), the affinity in series [2] corresponds to a Ki of 12 µM. Further, the solubility result in series [4] is reported as “Soluble”. In series [1], the inhibition result was “inactive”.
On to `O=C1CC(N2C(=O)c3ccc([N+](=O)[O-])cc3C2=O)C(=O)N1` (stereo unspecified), for which the inhibition constant Ki in series [2] amounted to 11 µM. Moreover, in series [1], the inhibition entry is “inactive”.
For the compound `O=C1CCC(N2C(=O)c3ccccc3C2=O)C(=O)N1` (stereo unspecified) [THALIDOMIDE], the half-life in series [6] lay in the range of 5.5 to 7.3 h.
For `Nc1cccc2c1CN(C1CCC(=O)NC1=O)C2=O` (stereo unspecified) [LENALIDOMIDE], the Ki in series [2] was 3.1 µM.
In series [2], `O=C1CCC(NC(=O)OC[C@@H]2CCCN2)C(=O)N1` (stereo partly specified) displayed a Ki of 45 µM. Further, the inhibition entry in series [1] was “inactive”.
The like results for `O=C1CC(NC(=O)c2cc([N+](=O)[O-])cc([N+](=O)[O-])c2)C(=O)N1` (stereo unspecified) were, in that order, > 99 µM and “inactive”.
For `Nc1cccc2c1C(=O)N(C1CCC(=O)NC1=O)C2=O` (stereo unspecified) [POMALIDOMIDE], in series [2], affinity was put at a Ki of 0.8 µM. In other words, the sub-micromolar range.
`O=C(O)CCC(=O)NCc1ccc(COC(=O)NC2CCC(=O)NC2=O)cc1` (stereo unspecified) returned a Ki in series [2] of 36 µM. The solubility in series [3] was > 200 mM. For the same compound, the inhibition entry in series [1] is “inactive”.
Turning to `CC(C)=CC(=O)NC1CC(=O)NC1=O` (stereo unspecified), the Ki in series [2] is > 40 µM. For the same compound, the inhibition result in series [1] is “inactive”.
As to `Nc1cccc2c1C(=O)N(C1CC(=O)NC1=O)C2=O` (stereo unspecified), the Ki in series [2] is > 40 µM.
With `O=C1CC(N2C(=O)c3cccc([N+](=O)[O-])c3C2=O)C(=O)N1` (stereo unspecified), in series [2], the Ki is > 40 µM. Moreover, the inhibition result in series [1] was “inactive”.
